Assay results reported in paper PMC6099197 (Clinical Pharmacology and Therapeutics, 2017).

Assays:
[1] = In vitro solubility in aqueous buffered solutions and biorelevant media; type: physicochemical; details: for solubility at 24 h: thermodynamic from solid
In short: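 Crystalline succinate salt of test compound (~763 mg, ~600 mg free-form equivalent) added to 250 mL of 50 mM aqueous buffer (HCl/KCl pH 2.0, acetate pH 4.5, phosphate pH 6.8 or 7.5) or FaSSIF v1 (pH 6.5, 3 mM taurocholate, 0.75 mM lecithin) or FeSSIF v1 (pH 5.0, 15 mM bile salt). Held at 37 ± 1°C with magnetic stirring. Liquid separated at 24 h and assayed by HPLC. Top tested level 2.4 mg/mL; triplicate, mean reported.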

[2] = Food effect study A2103, single-dose PK in healthy volunteers; type: in vivo, human; details: single 600 mg dose
[3] = pKa; type: physicochemical

- solubility ([1]; acidic media): ≤ 200000 µg/mL
- solubility at 24 h ([1]; aqueous buffered solution, 37 °C, pH 2, aqueous buffer): > 2400 µg/mL
- solubility at 24 h ([1]; biorelevant medium FaSSIF v1, 37 °C, pH 6.5, fassif): > 2400 µg/mL
- solubility at 24 h ([1]; biorelevant medium FeSSIF v1, 37 °C, pH 5, fessif): > 2200 µg/mL
- half-life ([2]; both, human, plasma, oral, 600 mg, T1/2, Geo-mean (CV% Geo-mean), fed state (high-fat, high-calorie meal)): 33.6 h
- Tmax fed minus fasted, difference of the medians (90% CI) [2]: 1 (–2, 8) h
- pKa ([3]; pKa1 (base)): 8.6
- pKa ([3]; pKa2 (base)): 5.5
Compound: CN(C)C(=O)c1cc2cnc(Nc3ccc(N4CCNCC4)cn3)nc2n1C1CCCC1 [Ribociclib]
